Results from ChEMBL document CHEMBL4002590, “Design and Synthesis of a Pan-Janus Kinase Inhibitor Clinical Candidate (PF-06263276) Suitable for Inhaled and Topical Delivery for the Treatment of Inflammatory Diseases of the Lungs and Skin” (J Med Chem, 2017).
Activity calls are given as the source filed them. The calls are words filed in the database; no cut-off is given here.

Columns and labels:
[1] = target: Non-receptor tyrosine-protein kinase TYK2 (Homo sapiens, UniProt P29597); experiment: Inhibition of Tyk2 (unknown origin) using peptide substrate preincubated for 60 mins followed by substrate addition and measured after 60 mins by microfluidic assay
In short: (§1)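 Caliper microfluidic assay of peptide-substrate phosphorylation by the relevant JAK enzyme, run at 1 mM ATP; IC50 values are geometric means of at least three determinations.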

Liver = experiment: Metabolic stability in human liver microsomes assessed per mg protein; assay type: ADME, microsome
In short: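 Metabolic stability measured as turnover in human liver microsomes.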

[2] = target: T1, Tyrosine-protein kinase JAK3 (Homo sapiens, UniProt P52333); experiment: Inhibition of GST tagged human recombinant JAK3 catalytic domain expressed in baculovirus using peptide substrate preincubated for 60 mins followed by substrate addition and measured after 60 mins by microfluidic assay; in short: as §1
T1 sequence (P52333 whole entry): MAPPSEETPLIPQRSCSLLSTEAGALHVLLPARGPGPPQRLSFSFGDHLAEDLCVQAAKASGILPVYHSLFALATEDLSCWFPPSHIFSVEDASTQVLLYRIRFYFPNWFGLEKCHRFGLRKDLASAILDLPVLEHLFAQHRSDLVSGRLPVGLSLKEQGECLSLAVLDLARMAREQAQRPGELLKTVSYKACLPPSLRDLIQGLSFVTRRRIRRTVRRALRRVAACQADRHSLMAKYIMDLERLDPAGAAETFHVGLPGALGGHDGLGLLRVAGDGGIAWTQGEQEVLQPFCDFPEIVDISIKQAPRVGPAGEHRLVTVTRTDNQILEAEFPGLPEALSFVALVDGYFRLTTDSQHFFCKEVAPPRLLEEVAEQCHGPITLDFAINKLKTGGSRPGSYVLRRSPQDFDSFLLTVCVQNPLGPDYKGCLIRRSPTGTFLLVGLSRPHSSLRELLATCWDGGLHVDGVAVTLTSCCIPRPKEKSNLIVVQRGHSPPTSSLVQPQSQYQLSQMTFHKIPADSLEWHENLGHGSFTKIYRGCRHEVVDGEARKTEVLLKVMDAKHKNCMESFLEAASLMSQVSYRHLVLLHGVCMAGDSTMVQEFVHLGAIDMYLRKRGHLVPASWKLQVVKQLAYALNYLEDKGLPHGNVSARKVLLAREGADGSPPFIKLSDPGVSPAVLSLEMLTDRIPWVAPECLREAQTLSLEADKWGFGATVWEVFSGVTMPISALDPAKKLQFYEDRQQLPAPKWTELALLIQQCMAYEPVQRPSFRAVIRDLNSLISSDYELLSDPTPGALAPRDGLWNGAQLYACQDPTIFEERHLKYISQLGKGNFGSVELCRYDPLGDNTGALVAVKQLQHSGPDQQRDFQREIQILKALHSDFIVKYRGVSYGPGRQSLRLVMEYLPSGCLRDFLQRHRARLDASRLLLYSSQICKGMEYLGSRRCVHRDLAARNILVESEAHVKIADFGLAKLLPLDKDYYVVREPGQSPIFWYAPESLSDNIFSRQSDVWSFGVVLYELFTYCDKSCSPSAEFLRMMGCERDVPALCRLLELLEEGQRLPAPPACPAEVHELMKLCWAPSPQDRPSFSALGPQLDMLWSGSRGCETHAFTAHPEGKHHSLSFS

[3] = target: Tyrosine-protein kinase JAK2 (Homo sapiens, UniProt O60674); experiment: Inhibition of GST tagged human recombinant JAK2 catalytic domain expressed in baculovirus using peptide substrate preincubated for 60 mins followed by substrate addition and measured after 60 mins by microfluidic assay; in short: as §1
[4] = target: Tyrosine-protein kinase JAK1 (Homo sapiens, UniProt P23458); experiment: Inhibition of GST tagged human recombinant JAK1 catalytic domain expressed in baculovirus using peptide substrate preincubated for 60 mins followed by substrate addition and measured after 60 mins by microfluidic assay
Janus Kinase (JAK) [5] = target: T2, Janus Kinase (JAK) (Homo sapiens, UniProt P52333+P23458+O60674+P29597); experiment: Inhibition of JAK in human PBMC assessed as reduction in human recombinant IL-2/ mouse anti-human CD3 stimulated STAT5 phosphorylation at tyrosine residue preincubated for 1 hr followed by IL2/CD3 stimulation after 30 mins by immunofluorescence assay
[6] = Drug metabolism in human liver microsomes assessed as UGT-mediated compound glucuronidation per mg protein in presence of microsomal activator Brij58 and cofactor UDPGA; assay type: ADME
In short: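 Human liver microsomes supplemented with the activator Brij58 and cofactor UDPGA, NADPH omitted, to measure phase II glucuronidation turnover.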

Janus Kinase (JAK) [7] = target: T2, Janus Kinase (JAK); experiment: Inhibition of JAK in human PBMC assessed as reduction in human recombinant IL-2/ mouse anti-human CD3 stimulated STAT5 phosphorylation at tyrosine residue at 10-fold IC50 preincubated for 1 hr followed by compound washout and subsequent IL2/CD3 stimulation measured after 30 mins by immunofluorescence assay
In short: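 PBMC wash-out format: cells exposed to compound for 1 h at 10-fold IC50, washed extensively, then pSTAT5 response to IL-2 stimulation followed over time to give a recovery T1/2.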

Janus Kinase (JAK) [8] = target: T2, Janus Kinase (JAK); experiment: Inhibition of JAK in human PBMC assessed as reduction in human recombinant IL-2/mouse anti-human CD3 stimulated IFNgamma production preincubated for 1 hr followed by IL2/CD3 stimulation measured after 18 hrs by ELISA
In short: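 Primary PBMCs stimulated with IL-2; inhibition of IFNγ release measured. IC50 values are geometric means of at least three determinations.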

Homo sapiens [9] = species: Homo sapiens; experiment: Selectivity ratio of IC50 for GST tagged human recombinant JAK3 catalytic domain expressed in baculovirus to IC50 for GST tagged human recombinant JAK1 catalytic domain expressed in baculovirus
In short: (§2)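 Both IC50s come from the same microfluidic mobility-shift (Caliper) assay with 1 mM ATP. The read-out is inhibition of phosphorylation of a peptide substrate by JAK1, JAK2 or JAK3. Each IC50 is a geometric mean of at least three determinations.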

Homo sapiens [10] = species: Homo sapiens; experiment: Selectivity ratio of IC50 for GST tagged human recombinant JAK2 catalytic domain expressed in baculovirus to IC50 for GST tagged human recombinant JAK1 catalytic domain expressed in baculovirus; in short: as §2
[11] = Thermodynamic solubility of the compound in pH 7.4 water buffer using crystalline solid sample; assay type: physicochemical; settings: read-out: Therm_solubility
In short: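 Thermodynamic solubility measured from crystalline solid in water buffered at pH 7.4.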

[12] = target: T3, Tyrosine-protein kinase JAK3 (Homo sapiens) (UniProt P52333); experiment: Inhibition of GST tagged human recombinant JAK3 catalytic domain expressed in baculovirus assessed as time taken for inhibition to reverse by 50% by dilution recovery based microfluidic mobility shift assay
T3 sequence (whole entry): T1 sequence (P52333 whole entry)
In short: (§3)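 JAK3 inhibition kinetics measured by continuous dilution-recovery in a microfluidic mobility shift format; offset rate (min−1) converted to a recovery T1/2.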

[13] = target: T3, Tyrosine-protein kinase JAK3 (Homo sapiens); experiment: Inhibition of GST tagged human recombinant JAK3 catalytic domain expressed in baculovirus assessed as offset rate by dilution recovery based microfluidic mobility shift assay; in short: as §3
Janus Kinase (JAK) [14] = target: T2, Janus Kinase (JAK)
[15] = target: Mitogen-activated protein kinase kinase kinase kinase 4 (Homo sapiens) (UniProt O95819); experiment: Inhibition of MAP4K4 (unknown origin) at 1 uM relative to control
[16] = Aqueous solubility of the compound; assay type: physicochemical; settings: buffer
Janus Kinase (JAK) [17] = target: T2, Janus Kinase (JAK); remark: listed apart in the source

Sequence of Non-receptor tyrosine-protein kinase TYK2 (P29597 whole entry): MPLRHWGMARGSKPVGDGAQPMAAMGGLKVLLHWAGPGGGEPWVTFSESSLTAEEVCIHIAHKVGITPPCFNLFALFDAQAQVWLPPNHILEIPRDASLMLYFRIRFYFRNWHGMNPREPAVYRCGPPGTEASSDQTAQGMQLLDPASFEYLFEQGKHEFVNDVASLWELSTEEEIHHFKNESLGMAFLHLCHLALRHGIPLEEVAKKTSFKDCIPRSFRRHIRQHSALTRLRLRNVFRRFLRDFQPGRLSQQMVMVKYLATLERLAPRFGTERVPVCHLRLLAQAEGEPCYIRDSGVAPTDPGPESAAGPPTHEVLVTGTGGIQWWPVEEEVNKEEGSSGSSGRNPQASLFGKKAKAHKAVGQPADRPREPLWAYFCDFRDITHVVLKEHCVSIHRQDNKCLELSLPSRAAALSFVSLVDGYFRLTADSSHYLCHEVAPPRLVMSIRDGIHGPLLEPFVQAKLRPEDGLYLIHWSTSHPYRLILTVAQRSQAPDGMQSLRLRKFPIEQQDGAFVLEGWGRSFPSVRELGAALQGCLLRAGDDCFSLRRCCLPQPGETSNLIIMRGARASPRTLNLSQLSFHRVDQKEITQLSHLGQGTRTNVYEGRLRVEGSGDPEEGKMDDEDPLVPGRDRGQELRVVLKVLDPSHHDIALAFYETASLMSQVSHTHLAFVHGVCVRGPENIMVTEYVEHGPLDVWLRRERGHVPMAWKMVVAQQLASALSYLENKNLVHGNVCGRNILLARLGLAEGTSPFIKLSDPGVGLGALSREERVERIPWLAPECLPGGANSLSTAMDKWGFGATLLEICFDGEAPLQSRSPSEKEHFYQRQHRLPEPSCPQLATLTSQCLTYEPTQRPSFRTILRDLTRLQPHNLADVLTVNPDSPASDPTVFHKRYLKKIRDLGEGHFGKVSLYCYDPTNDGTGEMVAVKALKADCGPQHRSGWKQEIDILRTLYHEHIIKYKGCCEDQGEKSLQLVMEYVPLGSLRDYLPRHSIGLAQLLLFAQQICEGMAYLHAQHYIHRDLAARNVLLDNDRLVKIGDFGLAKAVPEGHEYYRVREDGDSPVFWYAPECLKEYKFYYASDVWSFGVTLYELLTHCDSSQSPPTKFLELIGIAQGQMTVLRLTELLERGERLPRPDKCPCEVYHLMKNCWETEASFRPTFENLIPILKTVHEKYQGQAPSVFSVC
Sequence of Tyrosine-protein kinase JAK1 (P23458 whole entry, the tested form may be a part): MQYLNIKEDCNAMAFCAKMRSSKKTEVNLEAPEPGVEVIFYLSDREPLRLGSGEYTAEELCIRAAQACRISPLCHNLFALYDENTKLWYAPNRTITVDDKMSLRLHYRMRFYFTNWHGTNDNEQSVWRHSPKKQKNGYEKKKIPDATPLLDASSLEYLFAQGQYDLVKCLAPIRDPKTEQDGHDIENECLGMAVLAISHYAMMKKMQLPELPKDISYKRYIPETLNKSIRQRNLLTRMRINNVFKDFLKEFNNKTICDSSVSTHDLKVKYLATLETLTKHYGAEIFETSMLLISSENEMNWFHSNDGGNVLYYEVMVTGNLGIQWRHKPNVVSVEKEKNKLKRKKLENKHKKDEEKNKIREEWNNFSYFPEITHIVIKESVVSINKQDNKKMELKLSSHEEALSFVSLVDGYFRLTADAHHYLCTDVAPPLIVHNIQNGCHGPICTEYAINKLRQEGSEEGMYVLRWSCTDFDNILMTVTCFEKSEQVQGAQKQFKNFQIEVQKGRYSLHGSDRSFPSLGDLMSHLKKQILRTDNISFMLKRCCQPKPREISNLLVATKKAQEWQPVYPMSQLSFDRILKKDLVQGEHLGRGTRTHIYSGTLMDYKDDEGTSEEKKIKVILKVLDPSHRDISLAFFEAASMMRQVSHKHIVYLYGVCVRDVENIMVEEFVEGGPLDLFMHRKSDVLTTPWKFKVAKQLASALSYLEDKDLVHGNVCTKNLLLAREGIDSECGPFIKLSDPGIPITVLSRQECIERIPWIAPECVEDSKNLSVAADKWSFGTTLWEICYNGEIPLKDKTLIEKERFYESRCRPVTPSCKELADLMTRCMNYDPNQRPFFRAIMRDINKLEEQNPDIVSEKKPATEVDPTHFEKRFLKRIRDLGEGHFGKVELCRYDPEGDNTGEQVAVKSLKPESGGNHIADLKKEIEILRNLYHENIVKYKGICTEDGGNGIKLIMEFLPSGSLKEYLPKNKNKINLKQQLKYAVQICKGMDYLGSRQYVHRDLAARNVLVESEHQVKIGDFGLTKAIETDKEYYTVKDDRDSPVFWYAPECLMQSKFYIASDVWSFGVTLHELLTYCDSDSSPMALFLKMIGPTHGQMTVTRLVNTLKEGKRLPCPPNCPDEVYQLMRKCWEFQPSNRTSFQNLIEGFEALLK
T2 sequence (O60674 whole entry, looked up, one chain of several): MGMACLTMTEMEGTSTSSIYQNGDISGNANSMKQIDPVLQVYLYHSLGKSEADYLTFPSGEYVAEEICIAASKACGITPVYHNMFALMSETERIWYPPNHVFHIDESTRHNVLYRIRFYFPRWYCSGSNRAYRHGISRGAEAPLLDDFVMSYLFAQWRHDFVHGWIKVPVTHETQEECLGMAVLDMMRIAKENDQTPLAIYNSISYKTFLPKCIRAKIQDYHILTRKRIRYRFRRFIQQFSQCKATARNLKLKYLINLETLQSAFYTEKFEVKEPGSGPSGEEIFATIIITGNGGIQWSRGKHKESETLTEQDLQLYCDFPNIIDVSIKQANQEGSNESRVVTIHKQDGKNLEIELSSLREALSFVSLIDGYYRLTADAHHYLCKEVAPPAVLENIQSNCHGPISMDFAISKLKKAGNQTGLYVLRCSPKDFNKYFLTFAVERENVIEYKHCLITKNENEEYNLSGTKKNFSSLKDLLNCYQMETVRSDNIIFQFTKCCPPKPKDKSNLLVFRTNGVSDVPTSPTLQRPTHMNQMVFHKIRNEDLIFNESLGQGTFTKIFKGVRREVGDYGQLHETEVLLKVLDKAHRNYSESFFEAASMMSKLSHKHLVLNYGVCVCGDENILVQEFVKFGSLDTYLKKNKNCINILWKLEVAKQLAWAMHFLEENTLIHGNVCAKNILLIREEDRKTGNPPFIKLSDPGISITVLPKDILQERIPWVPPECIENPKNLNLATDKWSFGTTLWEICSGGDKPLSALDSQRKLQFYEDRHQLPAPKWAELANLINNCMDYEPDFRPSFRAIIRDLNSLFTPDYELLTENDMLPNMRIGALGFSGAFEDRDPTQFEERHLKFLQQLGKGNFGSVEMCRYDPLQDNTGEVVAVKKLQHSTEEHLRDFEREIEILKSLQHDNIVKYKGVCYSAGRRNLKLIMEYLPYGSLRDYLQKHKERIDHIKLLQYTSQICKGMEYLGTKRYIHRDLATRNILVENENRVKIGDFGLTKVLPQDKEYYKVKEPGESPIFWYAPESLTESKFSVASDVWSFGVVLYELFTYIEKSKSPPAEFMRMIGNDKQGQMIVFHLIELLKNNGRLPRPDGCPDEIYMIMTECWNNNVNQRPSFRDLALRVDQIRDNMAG
T2 sequence (P23458 whole entry, looked up, one chain of several): as the sequence (P23458 whole entry, the tested form may be a part) above
T2 sequence (P29597 whole entry, looked up, one chain of several): as the sequence (P29597 whole entry) above
Sequence of Tyrosine-protein kinase JAK2 (O60674 whole entry, the tested form may be a part): as the sequence (O60674 whole entry, looked up, one chain of several) above
Sequence of Mitogen-activated protein kinase kinase kinase kinase 4 (Homo sapiens) (O95819 2-1239 limits assumed): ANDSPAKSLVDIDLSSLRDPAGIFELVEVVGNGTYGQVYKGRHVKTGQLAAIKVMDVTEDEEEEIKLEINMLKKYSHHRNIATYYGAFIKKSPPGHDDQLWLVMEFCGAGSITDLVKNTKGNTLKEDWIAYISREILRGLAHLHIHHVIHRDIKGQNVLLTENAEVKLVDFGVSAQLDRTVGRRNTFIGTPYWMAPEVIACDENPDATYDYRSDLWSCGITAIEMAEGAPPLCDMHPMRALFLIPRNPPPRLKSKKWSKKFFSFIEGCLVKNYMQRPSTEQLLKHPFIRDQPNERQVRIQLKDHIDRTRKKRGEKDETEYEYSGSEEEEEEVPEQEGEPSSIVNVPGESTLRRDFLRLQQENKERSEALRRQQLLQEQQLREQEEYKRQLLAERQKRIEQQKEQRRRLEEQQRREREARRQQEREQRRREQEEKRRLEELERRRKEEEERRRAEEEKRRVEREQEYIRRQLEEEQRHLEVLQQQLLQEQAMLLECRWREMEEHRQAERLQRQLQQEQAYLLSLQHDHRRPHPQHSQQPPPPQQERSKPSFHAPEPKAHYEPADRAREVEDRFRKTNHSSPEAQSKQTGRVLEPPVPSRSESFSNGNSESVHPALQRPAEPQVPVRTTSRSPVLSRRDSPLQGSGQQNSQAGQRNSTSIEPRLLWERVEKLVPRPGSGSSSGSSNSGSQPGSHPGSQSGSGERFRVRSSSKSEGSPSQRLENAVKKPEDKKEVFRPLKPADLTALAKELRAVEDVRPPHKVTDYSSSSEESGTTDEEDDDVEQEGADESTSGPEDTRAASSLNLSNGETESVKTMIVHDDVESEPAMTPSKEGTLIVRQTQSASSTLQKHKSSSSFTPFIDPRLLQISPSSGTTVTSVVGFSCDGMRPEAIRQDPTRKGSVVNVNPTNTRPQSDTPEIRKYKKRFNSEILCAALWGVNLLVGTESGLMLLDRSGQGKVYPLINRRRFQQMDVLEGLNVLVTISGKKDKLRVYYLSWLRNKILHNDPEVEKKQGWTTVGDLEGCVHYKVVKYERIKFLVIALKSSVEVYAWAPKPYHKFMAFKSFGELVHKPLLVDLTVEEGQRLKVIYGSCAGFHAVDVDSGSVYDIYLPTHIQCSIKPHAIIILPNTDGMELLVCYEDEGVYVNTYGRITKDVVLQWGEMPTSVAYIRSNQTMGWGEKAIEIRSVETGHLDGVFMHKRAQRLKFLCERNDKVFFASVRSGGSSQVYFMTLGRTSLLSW

SMILES	IC50 [1] [nM]	Stability (Liver) [µL/min]	IC50 [2] [nM]	IC50 [3] [nM]	IC50 [4] [nM]	IC50 (Janus Kinase (JAK) [5]) [nM]	Drug metabolism [6] [µL/min]	inhibition (Janus Kinase (JAK) [7])	IC50 (Janus Kinase (JAK) [8]) [nM]	Ratio IC50 (Homo sapiens [9])	Ratio IC50 (Homo sapiens [10])	solubility thermodynamic [11]	T1/2 [12] [h]	K [13] [min⁻¹]	T1/2 (Janus Kinase (JAK) [14]) [h]	inhibition [15] [%]	solubility [16]	TDI (Janus Kinase (JAK) [17])
C[C@@H]1CCN(C(=O)N2CCCC2)C[C@@H]1N(C)c1ncnc2[nH]ccc12	1630	82	139	124	37.5	27	< 3.5	inactive	–	–	–	–	–	–	–	–	–	–
CCc1c(-c2ccc3c(-c4nc5ccccc5[nH]4)n[nH]c3c2)ccc(O)c1F	–	–	–	–	–	–	46	–	204.8	–	–	–	–	–	–	–	–	–
CC(C)c1cc(O)ccc1-c1ccc2c(-c3nc4ccccc4[nH]3)n[nH]c2c1	392	–	293	79.6	26.8	–	–	–	250.3	–	–	–	–	–	–	–	–	–
CCc1cc(O)c(F)cc1-c1ccc2c(-c3nc4c([nH]3)CN(Cc3ccccc3)CC4)n[nH]c2c1	57.5	75	31	15.9	1.8	–	> 360	–	30.4	–	–	–	–	–	–	–	–	–
C[C@@H]1CCN(C(=O)CC#N)C[C@@H]1N(C)c1ncnc2[nH]ccc12	–	–	–	–	–	–	–	–	–	3	5	–	–	–	–	–	–	–
CCc1cc(O)ccc1-c1ccc2c(C(=O)N(C)C)n[nH]c2c1	> 10000	–	> 10000	> 10000	2760	–	–	–	> 10000	–	–	–	–	–	–	–	–	–
CCc1cc(O)ccc1-c1ccc2c(-c3nc4c([nH]3)CN(S(C)(=O)=O)CC4)n[nH]c2c1	25.1	18	1.3	5.6	1.3	–	7.3	–	39.1	–	–	–	–	–	–	–	–	–
Oc1cccc(-c2ccc3c(-c4nc5ccccc5[nH]4)n[nH]c3c2)c1	291	–	493	101	68.6	–	–	–	572.7	–	–	–	–	–	–	–	–	–
CCc1cc(O)ccc1-c1ccc2c(-c3nc4c([nH]3)CN(C(C)=O)CC4)n[nH]c2c1	22.7	42	7.1	3.3	0.5	–	5.5	–	4.5	–	–	10 to 20 µM	–	–	–	–	–	–
CCc1cc(O)c(F)cc1-c1ccc2c(-c3nc4c([nH]3)CCN(C(=O)c3ccc(F)cc3)C4)n[nH]c2c1	0.8	48	1.7	0.3	< 0.1	–	37	–	35	–	–	–	–	–	–	–	–	–
CCCc1cc(O)ccc1-c1ccc2c(-c3nc4ccccc4[nH]3)n[nH]c2c1	437	–	166	17.3	9.7	–	–	–	75.4	–	–	–	–	–	–	–	–	–
CCc1cc(O)ccc1-c1ccc2c(-c3nc4c([nH]3)CN(C)CC4)n[nH]c2c1	20.1	56	2.9	6.4	2.1	–	< 1.9	–	18.6	–	–	10 to 20 µM	–	–	–	–	–	–
CCc1cc(O)ccc1-c1ccc2c(C(=O)NC)n[nH]c2c1	796	–	125	40.9	7.5	–	–	–	9.1	–	–	14 µM	–	–	–	–	–	–
CCc1cc(O)ccc1-c1ccc2c(C(N)=O)n[nH]c2c1	54.5	–	4.3	4.2	1.7	–	–	–	19.1	–	–	15 µM	–	–	–	–	–	–
C[C@@H]1CCN(C(=O)N2CC[C@@H](S(=O)(=O)c3cccc(O)c3)C2)C[C@@H]1N(C)c1ncnc2[nH]ccc12	959	131	34.1	21.2	2.3	343	> 200	inactive	–	–	–	20 µg/mL	0.467	0.024	–	–	–	–
CCc1cc(O)ccc1-c1ccc2c(C(=O)Nc3ccc(C)nc3)n[nH]c2c1	816	–	418	58.8	60	–	–	–	277.8	–	–	0.5 µM	–	–	4.5	–	–	–
CCc1cc(O)c(F)cc1-c1ccc2c(-c3nc4ccccc4[nH]3)n[nH]c2c1	15.3	–	16.7	7.9	0.8	–	> 360	–	47.9	–	–	–	–	–	3.5	–	–	–
CCc1cc(O)ccc1-c1ccc2c(-c3nc4c([nH]3)CCN(C(=O)c3cnc(N5CCCCC5)cn3)C4)n[nH]c2c1	–	–	–	–	–	–	17	–	–	–	–	–	–	–	–	–	–	–
CCc1cc(O)ccc1-c1ccc2c(-c3ncc[nH]3)n[nH]c2c1	4.6	–	0.8	0.8	0.9	–	–	–	10.4	–	–	4.1 µM	–	–	–	–	–	–
CCc1cc(O)ccc1-c1ccc2c(-c3nc4ccccc4[nH]3)n[nH]c2c1	9.1	35	8.3	2.2	0.4	–	49	–	10.5	–	–	–	1.9	0.006	6.5	> 85	Insoluble	Active
